In data set [1] the test system is Staphylococcus epidermidis. The data set can be described thus: Antibacterial activity against Staphylococcus epidermidis ATCC 12228 assessed as growth inhibition after 24 hrs. It is filed as functional. The settings on record: for MIC90: Staphylococcus epidermidis, ATCC 12228, 24 h. An outline of the steps:
(§1)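 Log-phase bacteria adjusted to OD600 0.001 in nutrient broth. Peptide dilutions in 20 mM Tris–HCl pH 7.4 were added; buffer alone served as control. Incubation was 37 °C for 24 h. % inhibition was calculated from the OD600 change (24 h minus time zero) relative to the control change. MIC was the concentration giving >90% growth inhibition.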

The subject of the next data set is Pseudomonas aeruginosa. The data set can be described thus: Antibacterial activity against Pseudomonas aeruginosa ATCC 27853 assessed as growth inhibition after 24 hrs. The format is functional. In short, it runs like this:
as §1

A further data set concerns Salmonella typhi. Put plainly: Antibacterial activity against Salmonella typhi DMST 22842 assessed as growth inhibition after 24 hrs. It is filed as functional, Salmonella enterica subsp. enterica serovar Typhi. To be noted: for MIC90: Salmonella enterica, DMST 22842, 24 h.
The next data set concerns Escherichia coli. Put plainly: Antibacterial activity against Escherichia coli ATCC 25922 assessed as growth inhibition after 24 hrs. The format is functional. In short, it runs like this: as §1
A further data set has as its system Staphylococcus aureus. Put plainly: Antibacterial activity against Staphylococcus aureus ATCC 25923 assessed as growth inhibition after 24 hrs. The settings on record: for MIC90: Staphylococcus aureus, ATCC 25923, 24 h. It is filed as functional. In short, it runs like this: as §1
Data set [2] can be described thus: (§2) Antibacterial activity against Vibrio cholerae non-O1 non-O139 assessed as growth inhibition after 24 hrs. It is filed as functional. The settings on record: for MIC90: Vibrio cholerae, non-O139, 24 h.
The nature of data set [3]: Hemolytic activity in human RBC at 1 to 91 ug/ml. The format is ADME, cell-based. To be noted: erythrocyte. An outline of the steps: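 Human red blood cells were exposed to peptide. Minimal hemolytic concentration was taken as the lowest peptide concentration producing 5% hemolysis.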
A short description of data set [4]: Therapeutic index, ratio of MHC for human RBC to MIC for Salmonella typhi DMST 22842. To be noted: human red blood cells (RBC), read-out: TI. In short, it runs like this:
(§3)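 Index was calculated as MHC/MIC. MHC was the lowest peptide concentration producing 5% hemolysis of human red blood cells. MIC was the concentration giving >90% inhibition of bacterial growth (OD600) after 24 h at 37 °C in nutrient broth, with bacteria starting at OD600 0.001.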

The nature of data set [5]: Therapeutic index, ratio of MHC for human RBC to MIC for Staphylococcus aureus ATCC 25923. The settings on record: human red blood cells (RBC), read-out: TI. An outline of the steps:
as §3

The nature of data set [6]: Therapeutic index, ratio of MHC for human RBC to MIC for Staphylococcus epidermidis ATCC 12228. To be noted: human red blood cells (RBC), read-out: TI. An outline of the steps:
as §3

The nature of data set [7]: Therapeutic index, ratio of MHC for human RBC to MIC for Escherichia coli ATCC 25922. The settings on record: human red blood cells (RBC), read-out: TI. An outline of the steps: as §3
In the next data set the test system is Vibrio cholerae non-O1. The description is as §2. It is filed as functional.
Data set [8] can be described thus: Therapeutic index, ratio of MHC for human RBC to MIC for Pseudomonas aeruginosa ATCC 27853. The settings on record: human red blood cells (RBC), read-out: TI. An outline of the steps:
as §3

Data set [9] can be described thus: Therapeutic index, ratio of MHC for human RBC to MIC for Vibrio cholerae non-O1 non-O139. The settings on record: human red blood cells (RBC), read-out: TI. An outline of the steps:
as §3

Setting [10] is: Pseudomonas aeruginosa, ATCC 27853, 24 h.
The mark [11] stands for this setting: Escherichia coli, ATCC 25922, 24 h.

The source made the active and inactive calls. No cut-off for these calls is given here.

As for H-NGVQPKY-OH, the “growth inhibition (GI)” value (in data set [1]; in the data set with Pseudomonas aeruginosa; in the data set on Salmonella typhi; in the data set with Escherichia coli; in the data set with Staphylococcus aureus; in [2]) was under 90% throughout. For the same substance, the MIC90 (in data set [1]; with Pseudomonas aeruginosa (setting [10]); with Salmonella typhi; in the data set with Escherichia coli (setting [11]); in the data set with Staphylococcus aureus; in [2]) was over 200 µg/mL throughout.
With H-NGVQPKYRWWRWWRRWWW-OH, the Activity entry in [3] is given as “Toxic”. Moreover, the selectivity ratio in [4] is under 0.25; in data set [5], under 0.25; in data set [6], 0.25; in data set [7] it was under 0.25. Also, the MIC90 in data set [1] was 91 µg/mL; in the data set on Salmonella typhi, over 91 µg/mL; with Escherichia coli (setting [11]) it was over 91 µg/mL; in the data set with Staphylococcus aureus, over 91 µg/mL. In addition, the MIC90 entry with Pseudomonas aeruginosa and in the data set on Vibrio cholerae non-O1 was “inactive” throughout. Moreover, the “growth inhibition (GI)” value in the data set on Salmonella typhi, in the data set on Escherichia coli and with Staphylococcus aureus was under 90% each time.
As to H-NGVQPKYRWWRWWRRWWWW-NH2, the selectivity ratio was under 0.06 in data set [8]; under 0.06 in [4]; under 0.06 in [5]; 0.06 in data set [6]; under 0.06 in [7]. In data set [3], the Activity entry is “Toxic”. Also, the MIC90 was 91 µg/mL in data set [1]; over 91 µg/mL with Pseudomonas aeruginosa (setting [10]); over 91 µg/mL with Salmonella typhi; over 91 µg/mL with Escherichia coli (setting [11]); over 91 µg/mL with Staphylococcus aureus. For the same substance, the “growth inhibition (GI)” value with Pseudomonas aeruginosa, in the data set on Salmonella typhi, with Escherichia coli and in the data set on Staphylococcus aureus was under 90% in each case. The MIC90 entry with Vibrio cholerae non-O1 was “inactive”.
Turning to H-NGVQPWYKWWKWWKKWW-NH2, the Activity entry in data set [3] was “Toxic”. Moreover, the selectivity ratio in data set [4] was under 0.06; in data set [5], under 0.06; in [6] it was 0.06; in data set [9], 0.06; in data set [7] it was under 0.06. Further, the MIC90 in data set [1] is 91 µg/mL; in the data set with Salmonella typhi it was over 91 µg/mL; in the data set with Escherichia coli (setting [11]), over 91 µg/mL; in the data set with Staphylococcus aureus, over 91 µg/mL; in data set [2], 91 µg/mL. In the data set with Pseudomonas aeruginosa, the MIC90 entry was “inactive”. For the same substance, the “growth inhibition (GI)” value in the data set with Salmonella typhi, in the data set with Escherichia coli and with Staphylococcus aureus was under 90% throughout.
On to H-RWWRWWRRWW-NH2, for which the selectivity ratio in [8] was 0.04; in [4], under 0.02; in data set [5], under 0.02; in [6] it was under 0.02; in data set [9] it was 0.08; in data set [7], under 0.02. In addition, the Activity entry in data set [3] is recorded as “Toxic”. Besides, the “growth inhibition (GI)” value (in data set [1]; in the data set with Salmonella typhi; in the data set on Escherichia coli; with Staphylococcus aureus) was under 90% throughout. The MIC90 in [1] is over 91 µg/mL; in the data set on Pseudomonas aeruginosa (setting [10]) it was 46 µg/mL; in the data set on Salmonella typhi, over 91 µg/mL; in the data set on Escherichia coli (setting [11]) it was over 91 µg/mL; in the data set on Staphylococcus aureus, over 91 µg/mL; in data set [2], 23 µg/mL.
On to H-RWWRWWRRWWW-NH2, for which the Activity result in data set [3] is “Toxic”. The selectivity ratio in data set [4], in [5], in [6] and in data set [9] was under 0.02 each time. In addition, the “growth inhibition (GI)” value (in [1]; in the data set with Salmonella typhi; in the data set on Staphylococcus aureus; in [2]) was under 90% each time. Besides, the MIC90 (in data set [1]; in the data set on Salmonella typhi; in the data set with Staphylococcus aureus; in data set [2]) was over 91 µg/mL each time. Also, the MIC90 result in the data set with Pseudomonas aeruginosa and with Escherichia coli was “inactive” throughout.

(Values after ChEMBL document CHEMBL2406905, “Improving the antibacterial activity and selectivity of an ultra short peptide by hydrophobic and hydrophilic amino acid stretches” (Bioorg Med Chem Lett, 2013).)
